High-throughput results deposited in PubChem by Johns Hopkins Ion Channel Center.
Most compounds without a hit are left out; they make up all but 2.3% or so of the library.
TRPC6 activator – activators of mouse TRPC6 channel; B-score at 10 µM; HEK293-TRPC6 membrane potential dye fluorescence; hits give high values; 310,000 tested, 0.13% active; AID 2550;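 active = B-score of the integrated fluorescence ratio above library mean plus 3 SD, and starting fluorescence ratio within library mean plus 5 SD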;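 also: higher score means more depolarization so channel activation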
TRPC6 inhibitor – blocks the mouse TRPC6 cation channel; Q61143; 310,000 tested, 1.1% active; HEK293-TRPC6, membrane potential dye, ACh-evoked depolarization; hits give low values; B-score at 10 µM; AID 2553;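 active = B-score under library mean minus 3 SD, initial fluorescence not abnormally high, positive integrated signal ratio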;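 also: B-score derived from integrated fluorescence ratio over the kinetic read; more negative B-score means stronger inhibition of depolarization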
TRPC4 agonist – TRPC4 (mouse) channel activation. Q9QUQ5. HEK293 TRPC4beta/mu-opioid, Fluo4 calcium fluorescence; hits give high values. B-score at 10 µM. 310,000 tested, 0.49% active;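 active = B-score above 5 SD of library B-scores, and initial fluorescence ratio not above library mean plus 5 SD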;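 also: positive B-score marks a calcium rise read as TRPC4 activation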
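Material: TRPC4beta and mu-opioid receptor HEK293 stable cells | Incubation: 45 min room-temperature Fluo4 loading, 110 s read | Detection: Kinetic Fluo4 calcium fluorescence | Measure: Integrated baseline-normalised fluorescence ratio, converted to per-well B score | Benchmarks: Low control buffer alone, high control maximal DAMGO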
TRPC4 block – inhibitors of mouse TRPC4 channel | 300,000 tested, 0.39% active | HEK293 TRPC4beta/mu-opioid, DAMGO-evoked Fluo4 calcium flux; hits give low values | Q9QUQ5 | AID 2247 | B-score at 10 µM;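 active = B-score over 3 SD under the library average, no early fluorescence shift, positive overall ratio signal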
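System: stable TRPC4beta/mu-opioid receptor HEK293 cells; Dosing: single-point compound dosing; Measured by: Fluo4 Ca2+ flux fluorescence; Read-out basis: per-well B score of integrated baseline-normalized Fluo4 ratio.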
TRPC4 PAM – TRPC4 (mouse) allosteric potentiation | Q9QUQ5 | HEK293 TRPC4beta/mu-opioid, DAMGO EC20, Fluo-4 Ca2+ flux; hits give high values | B-score at 10 µM | 310,000 tested, 0.42% active | AID 2227;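 active = B-score of calcium response area above 5 SD of library B-scores, with initial fluorescence ratio within 5 SD of library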;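 also: B-score of integrated fluorescence ratio over time as area under calcium response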
TRPC4 spec 2 – second check of whether TRPC6 inhibitors also affect mouse TRPC4 | shares compounds with TRPC6 inhibitor | inhibition, % at 10 µM | 920 tested, 42% active | HEK293 TRPC4/MOR, membrane potential dye fluorescence; channel activated by saturating DAMGO dose;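 active = compounds whose fluorescence signal differed from control wells by over 3 SD, either direction, in both duplicate plates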
TRPC4 spec – selectivity of TRPC6 inhibitors: effect on mouse TRPC4. activity change, negative = inhibition, % at 10 µM. 920 tested, 61% active. HEK293 TRPC4/mu-opioid, membrane potential fluorescence. AID 2777. shares compounds with TRPC6 inhibitor;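 active = rise or fall in signal beyond 3 SD of buffer-only wells in both replicate plates, either sign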;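 also: integrated kinetic ratio of fluorescence range over baseline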
HEK293 MPD ctr 2-1 – second counter-screen for TRPC6 inhibitors: parental HEK293 cells; parental HEK293 membrane potential dye fluorescence; maximal acetylcholine challenge after compound addition; 920 tested, 31% active; shares compounds with TRPC6 inhibitor; signal change vs control, % at 10 µM;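 active = membrane potential signal moving either way by over 3 SD of the maximum-effect control, in both duplicate plates, meaning non-specific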
HEK293 MPD ctr-1 – checks TRPC6 inhibitor effects in parental HEK293 cells; shares compounds with TRPC6 inhibitor; parental HEK293 membrane potential dye fluorescence; 920 tested, 60% active; membrane potential signal change, % at 10 µM;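 active = membrane potential signal shifting up or down by more than 3 SD of buffer-only wells, on both duplicate plates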
HEK293 MPD ctr-2 – checks TRPC6 modulator effects in parental HEK293 cells; shares compounds with TRPC6 inhibitor; membrane potential dye fluorescence; membrane potential signal change, % at 10 µM; 2,400 tested, 51% active;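 active = membrane potential signal moves up or down beyond 5 SD from buffer-only wells, on both duplicate plates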
HEK293 MPD ctr 2-2 – parental HEK293 nonspecific activity of TRPC6 modulators, second screen | shares compounds with TRPC6 inhibitor | membrane potential dye fluorescence; after compound, maximal acetylcholine stimulation | inhibition, % at 10 µM | 2,400 tested, 14% active | AID 488926;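 active = membrane potential signal drops by more than 5 SD from the mean control signal, in both duplicate plates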;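 also: plate controls were acetylcholine ECmax control wells for no effect and buffer only wells for full effect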
TRPC4 ctr mod – mouse TRPC4 off-target activity of TRPC6 modulators | shares compounds with TRPC6 inhibitor | HEK293 TRPC4/mu-opioid, membrane potential fluorescence | percent change from control (negative = decrease, positive = increase), % at 10 µM | 2,400 tested, 69% active | AID 488927;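 active = membrane potential signal moved up or down beyond 5 SD of buffer control wells, in both duplicate plates, actives on both sides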;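 also: plate controls were assay buffer wells for no effect and DAMGO maximal-effect wells for full effect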
TRPC4/MOR inh 2 – second selectivity test of TRPC6 modulators against mouse TRPC4 | shares compounds with TRPC6 inhibitor | HEK293 TRPC4/mu-opioid, membrane potential dye fluorescence; stimulated with maximal-effect DAMGO | inhibition, % at 10 µM | 2,400 tested, 55% active;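 active = drop in membrane potential signal beyond 5 SD of the control wells in both duplicate plates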;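 also: TRPC4 counter screen for TRPC6 hits run under conditions tuned for TRPC6 not TRPC4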
TRPC6 block conf – confirmation of mouse TRPC6 inhibitors; 3,300 tested, 43% active; inhibition, % at 10 µM; shares compounds with TRPC6 inhibitor; AID 488960; HEK293-TRPC6, membrane potential dye, ACh-evoked depolarization;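 active = fluorescence ratio falls more than 5 SD below the full-stimulation control mean, in both duplicate runs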;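 also: integrated fluorescence ratio of peak minus minimum over baseline after agonist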
TRPC6 act confirm – confirmation of mouse TRPC6 activators | shares compounds with TRPC6 inhibitor | HEK293-TRPC6 membrane potential dye fluorescence, FDSS | activation, % at 10 µM | 2,800 tested, 11% active | AID 488961;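 active = ratio signal rise beyond 5 SD above unstimulated control wells' mean, seen in both duplicate runs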;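 also: plate controls were buffer EC0 wells for no effect and acetylcholine ECmax response for full effect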
Numbers without * were called inactive; i = inactive; / = not tested or not shown; + = active, no number.

SMILES | TRPC6 activator | TRPC6 inhibitor | TRPC4 agonist | TRPC4 block | TRPC4 PAM | TRPC4 spec 2 | TRPC4 spec | HEK293 MPD ctr 2-1 | HEK293 MPD ctr-1 | HEK293 MPD ctr-2 | HEK293 MPD ctr 2-2 | TRPC4 ctr mod | TRPC4/MOR inh 2 | TRPC6 block conf | TRPC6 act confirm
CCCCc1ccc(/C(C)=N/Nc2cc(N3CCOCC3)nc(C)n2)cc1 | i | -5.2* | i | i | i | / | / | / | / | i | i | i | i | i | i
CCc1cccc(NC(=O)CSc2nnc(Cc3ccc(OC)cc3)c(=O)[nH]2)c1 | i | i | i | i | i | / | / | / | / | / | / | / | / | / | /
CC(NC(=O)Nc1nnc(C(F)(F)F)s1)(C(F)(F)F)C(F)(F)F | i | -7.3* | i | i | i | 57%* | 51%* | i | 30%* | / | / | / | / | 87%* | /
CC1CCCC(C)N1C(=O)c1cc(-c2ccc3c(c2)OCO3)on1 (configuration not stated) | i | i | i | i | i | / | / | / | / | / | / | / | / | / | /
Cc1cccc(NS(=O)(=O)c2ccc(Oc3ccccc3)cc2)n1 | i | -6.3* | i | i | i | / | / | / | / | i | i | 8.5%* | i | i | i
CC(C)CN(C(=O)COC(=O)c1ccc2c(c1)OCO2)c1c(N)n(Cc2ccccc2)c(=O)[nH]c1=O | i | i | i | i | i | / | / | / | / | / | / | / | / | / | /
Cc1ccc(NC(=S)NCC(C)C)cc1 | i | -7.2* | i | i | i | i | i | i | i | / | / | / | / | i | i
Cc1cccn2c(=O)c3cc(C(=O)NCC4CCCO4)c(=N)n(CCN4CCOCC4)c3nc12 (configuration not stated) | i | i | i | i | i | / | / | / | / | / | / | / | / | / | /
O=C1C2CCCCC2C(=O)N1c1ccc(NC2CCN(Cc3ccccc3)CC2)c([N+](=O)[O-])c1 (configuration not stated) | i | -6.3* | 43* | i | i | / | / | / | / | i | i | 14%* | 51%* | i | i
O/C(=C\c1ccc2ccccc2n1)c1ccncc1 | 46* | i | 66* | i | i | / | / | / | / | + | + | 186%* | 48%* | / | 314%*
COc1ccc(-n2c(-c3ccc(Br)cc3)c[n+]3c2CCc2ccccc2-3)cc1 | i | -5.3* | i | i | i | / | / | / | / | -150%* | i | 18%* | 62%* | i | i
C=CCc1cccc(OC)c1OCCOCCNCCO | i | i | i | i | i | / | / | / | / | / | / | / | / | / | /
